Experimental data collected from several papers.
Compare with care: the assays were run in different laboratories.
Target: Serine/threonine-protein kinase MARK2 (MARK2, Homo sapiens, UniProt Q7KZI7)

O=C1NC(=O)c2cc(Nc3ccc(F)cc3)c(Nc3ccc(F)cc3)cc21 — remaining signal (cell-free assay; 0.5 µM): 98.2%
Cc1nn(CC(F)(F)F)cc1Nc1ncc(C2CC2)c(NCc2ccc(S(N)(=O)=O)cc2)n1 — remaining activity (enzyme activity; inhibitor; radiometric; 1 µM): 100%
CN1CC(Oc2cnc(C#N)cc2-c2ccn3nc(NC(=O)C4CC4)cc3c2)C1 — inhibition (enzyme activity; inhibitor; 1 µM): -1%
c1cc(CN2CCOCC2)cc(Nc2ncc(C3CC3)c(NCCc3c[nH]cn3)n2)c1 — remaining activity (enzyme activity; inhibitor; radiometric; 1 µM): 14%
c1ccc(CNc2nc(N3CCOc4ccccc43)nc3c2CCCC3)cc1 — inhibition (target engagement in cells; inhibitor; chemoproteomics; 20 mM): -11.2%
O=C(Nc1cnc(Oc2ccc(F)cc2)nc1)N1CCc2ncccc2[C@@H]1c1ccc(F)cc1 — remaining binding (cell-free assay; competition with immobilised ligand; 1 µM): 90%
Cc1ccc(C(=O)NCc2ccsc2)cc1C#Cc1cn(C(C)C)c2ncnc(N)c12 — activity vs control (enzyme activity; inhibitor; 1 µM): 99%
CN(C)C1CCN(CC#Cc2nn(C3CCCC3)c3nc(NCc4ccccc4)ncc23)C1 (stereo not drawn) — inhibition (enzyme activity; inhibitor; FRET; 1 µM): 3%
CC/C(=N\NC(=O)NCc1cccc(O)c1)c1ccc(O)c(C)c1O — inhibition (enzyme activity; inhibitor; 0.1 µM): -5.8%
Cc1noc([C@H]2C[C@@H](c3ccc(C(F)(F)F)cc3)CN(C(=O)N3CCS(=O)(=O)C3)C2)n1 — remaining binding (cell-free assay; competition with immobilised ligand; 1 µM): 100%
Cc1ccc(Nc2nccc(N(C)c3ccc4c(C)n(C)nc4c3)n2)cc1S(N)(=O)=O — inhibition (enzyme activity; inhibitor; 0.3 µM): 27%
CO[C@H]1CC[C@H](CNc2ccc(S(=O)(=O)NC(=O)c3ccc(N4CCN(CC5=C(c6ccc(Cl)cc6)CC(C)(C)CC5)CC4)cc3Oc3cnc4[nH]ccc4c3)cc2[N+](=O)[O-])CC1 — remaining binding (cell-free assay; competition with immobilised ligand; 1 µM): 100%
O=C(NCCCNc1nc(Nc2cccc(CN3CCOCC3)c2)ncc1C1CC1)C1CCC1 — remaining activity (enzyme activity; inhibitor; radiometric; 1 µM): 4%
Cn1nc(C(=O)NCc2ccc(C(=O)O)cc2)cc1-c1ccc2[nH]ccc2c1 — remaining binding (cell-free assay; competition with immobilised ligand; 0.1 µM): 100%
Cc1nn(CC(F)(F)F)cc1Nc1ncc(C2CC2)c(NCCCNC(=O)C2CCC2)n1 — remaining activity (enzyme activity; inhibitor; radiometric; 1 µM): 93%
N#CCCc1ccc2c(c1)-c1[nH]c3ccc([N+](=O)[O-])cc3c1CC(=O)N2 — remaining signal (cell-free assay; 0.5 µM): 65.5%
c1cc(CN2CCOCC2)cc(Nc2nccc(NCCc3cnc[nH]3)n2)c1 — remaining activity (enzyme activity; inhibitor; radiometric; 1 µM): 93%
CN1CCN(c2cnc3c(C4CCN(C(=O)c5ccc(OC(F)(F)F)cc5N)CC4)ncnc3c2)CC1 — remaining binding (cell-free assay; competition with immobilised ligand; 1 µM): 100%
